Legend:
[1] = Inhibition of bacterial NDM1 expressed in Escherichia coli BL21(DE3) using cefazolin as substrate by spectrometric method; design: species or system Bacteria
Method in brief: (§1)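 Purified enzymes, overexpressed and purified by earlier methods, assayed under steady-state conditions by UV spectrometry in 50 mM Tris, pH 7.0. Substrate for NDM-1, VIM-2 and L1 was cefazolin (50 µM), read at 262 nm. Substrate for ImiS was imipenem (60 µM), read at 300 nm. Inhibitor varied 0–50 µM; IC50 is the concentration giving 50% loss of activity.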

[2] = Inhibition of bacterial VIM2 expressed in Escherichia coli BL21(DE3) using cefazolin as substrate by spectrometric method; design: species or system Bacteria; method in brief: as §1
[3] = Inhibition of bacterial ImiS expressed in Escherichia coli BL21(DE3) using imipenem as substrate by spectrometric method; design: species or system Bacteria; method in brief: as §1
[4] = Inhibition of bacterial L1 expressed in Escherichia coli BL21(DE3) using cefazolin as substrate by spectrometric method; design: species or system Bacteria; method in brief: as §1
Bacteria [5] = assay: Inhibition of bacterial NDM1 expressed in Escherichia coli DH10B assessed as potentiation of cefazolin-induced antibacterial activity by measuring cefazolin MIC at 32 ug/ml after 16 hrs by broth micro-dilution method (reference value: 8 ug/ml)
Bacteria [6] = assay: Inhibition of bacterial VIM2 expressed in Escherichia coli DH10B assessed as potentiation of cefazolin-induced antibacterial activity by measuring cefazolin MIC at 32 ug/ml after 16 hrs by broth micro-dilution method (reference value: 512 ug/ml)
Bacteria [7] = assay: Inhibition of bacterial ImiS expressed in Escherichia coli DH10B assessed as potentiation of imipenem-induced antibacterial activity by measuring imipenem MIC at 32 ug/ml after 16 hrs by broth micro-dilution method (reference value: 2 ug/ml)
Bacteria [8] = assay: Inhibition of bacterial L1 expressed in Escherichia coli DH10B assessed as potentiation of cefazolin-induced antibacterial activity by measuring cefazolin MIC at 32 ug/ml after 16 hrs by broth micro-dilution method (reference value: 32 ug/ml)
Method in brief: (§2)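 Dose-dependent cefazolin MIC assay against E. coli DH10B expressing L1 from a pBCSK plasmid, with varied inhibitor doses up to 256 µg/mL. Fold decrease in MIC was taken relative to cefazolin alone. Medium pH was monitored during the assay.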

Bacteria [9] = assay: Inhibition of bacterial L1 expressed in Escherichia coli DH10B assessed as potentiation of cefazolin-induced antibacterial activity by measuring fold reduction in cefazolin MIC at 32 ug/ml after 16 hrs by broth micro-dilution method relative to cefazolin alone; method in brief: as §2
Bacteria [10] = assay: Inhibition of bacterial NDM1 expressed in Escherichia coli DH10B assessed as potentiation of cefazolin-induced antibacterial activity by measuring fold reduction in cefazolin MIC at 32 ug/ml after 16 hrs by broth micro-dilution method relative to cefazolin alone
Bacteria [11] = assay: Inhibition of bacterial VIM2 expressed in Escherichia coli DH10B assessed as potentiation of cefazolin-induced antibacterial activity by measuring fold reduction in cefazolin MIC at 32 ug/ml after 16 hrs by broth micro-dilution method relative to cefazolin alone
[12] = Cytotoxicity against mouse L929 cells assessed as cell viability up to 200 uM after 48 hrs by CCK8 assay relative to control; assay type: cell-based; settings: read-out: Activity
Method in brief: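 Mouse fibroblast L929 cells exposed to inhibitors at 12.5, 25, 50, 100, 200 and 400 µM working concentrations; percentage of cells maintaining viability measured.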

Bacteria [13] = assay: Inhibition of bacterial L1 expressed in Escherichia coli DH10B assessed as potentiation of cefazolin-induced antibacterial activity by measuring cefazolin MIC at 16 ug/ml after 16 hrs by broth micro-dilution method (reference value: 32 ug/ml); method in brief: as §2
Bacteria [14] = assay: Inhibition of bacterial L1 expressed in Escherichia coli DH10B assessed as potentiation of cefazolin-induced antibacterial activity by measuring cefazolin MIC at 64 ug/ml after 16 hrs by broth micro-dilution method (reference value: 32 ug/ml); method in brief: as §2
Bacteria [15] = assay: Inhibition of bacterial L1 expressed in Escherichia coli DH10B assessed as potentiation of cefazolin-induced antibacterial activity by measuring cefazolin MIC at 128 ug/ml after 16 hrs by broth micro-dilution method (reference value: 32 ug/ml); method in brief: as §2
Bacteria [16] = assay: Inhibition of bacterial L1 expressed in Escherichia coli DH10B assessed as potentiation of cefazolin-induced antibacterial activity by measuring cefazolin MIC at 256 ug/ml after 16 hrs by broth micro-dilution method (reference value: 32 ug/ml); method in brief: as §2
Bacteria [17] = assay: Inhibition of bacterial L1 expressed in Escherichia coli DH10B assessed as potentiation of cefazolin-induced antibacterial activity by measuring fold reduction in cefazolin MIC at 256 ug/ml after 16 hrs by broth micro-dilution method relative to cefazolin alone; method in brief: as §2
Escherichia coli [18] = assay: Toxicity against Escherichia coli DH10B up to 256 ug/ml after 16 hrs by broth micro-dilution method; assay type: organism-based, K-12 substr. DH10B; settings: in vivo
Method in brief: (§3)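 Compounds alone, at the same doses used in the MIC potentiation assays, tested for antibacterial effect against E. coli with and without MβL expression.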

Escherichia coli [19] = assay: Toxicity against Escherichia coli DH10B expressing bacterial L1 up to 256 ug/ml after 16 hrs by broth micro-dilution method; assay type: organism-based, K-12 substr. DH10B; settings: in vivo; method in brief: as §3
Bacteria [20] = assay: Inhibition of bacterial L1 expressed in Escherichia coli DH10B assessed as potentiation of cefazolin-induced antibacterial activity by measuring decrease in cefazolin MIC after 16 hrs by broth micro-dilution method; method in brief: as §2
Bacteria [21] = assay: Inhibition of bacterial VIM2 expressed in Escherichia coli BL21(DE3) at 50 uM using cefazolin as substrate by spectrometric method relative to control
[22] = Stability of the compound in pH 6 to 6.5 MES buffer at 50 uM after 24 hrs by UV-Vis spectra analysis; assay type: physicochemical; settings: pH 6, 24 h
Method in brief: (§4)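 Compound at 50 µM held in MES (pH 5.5, 6.0, 6.5), in Tris (pH 7.0–8.5), or in Tris pH 7.0 containing L1. Absorbance change at 401 nm followed over 24 h.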

[23] = Stability of the compound in pH 7 Tris buffer at 50 uM after 24 hrs by UV-Vis spectra analysis; assay type: physicochemical; settings: pH 7, 24 h; method in brief: as §4
[24] = Stability of the compound in pH 7 Tris buffer at 50 uM after 24 hrs in presence of bacterial L1 by UV-Vis spectra analysis; assay type: ADME; settings: pH 7, 24 h; method in brief: as §4
Bacteria [25] = assay: Inhibition of bacterial NDM1 expressed in Escherichia coli BL21(DE3) at 20 uM using cefazolin as substrate by spectrometric method relative to control
Bacteria [26] = assay: Inhibition of bacterial VIM2 expressed in Escherichia coli BL21(DE3) at 4 uM using cefazolin as substrate by spectrometric method relative to control
Bacteria [27] = assay: Inhibition of bacterial ImiS expressed in Escherichia coli BL21(DE3) at 40 uM using imipenem as substrate by spectrometric method relative to control
Bacteria [28] = assay: Inhibition of bacterial L1 expressed in Escherichia coli BL21(DE3) at 0.8 uM using cefazolin as substrate by spectrometric method relative to control

Row | IC50 [1] [µM] | IC50 [2] [µM] | IC50 [3] [µM] | IC50 [4] [µM] | MIC (Bacteria [5]) [mg/L] | MIC (Bacteria [6]) [mg/L] | MIC (Bacteria [7]) [mg/L] | MIC (Bacteria [8]) [mg/L] | fold change (FC) (Bacteria [9]) | fold change (FC) (Bacteria [10]) | fold change (FC) (Bacteria [11]) | MIC (Bacteria [13]) [mg/L] | MIC (Bacteria [14]) [mg/L] | MIC (Bacteria [15]) [mg/L] | MIC (Bacteria [16]) [mg/L] | fold change (FC) (Bacteria [17]) | inhibition (Bacteria [20]) | SMILES | viability at 48 h [12] [%] | Activity (Escherichia coli [18]) | Activity (Escherichia coli [19]) | also measured
1 | 6.7 | 3.9 | 15.9 | 0.02 | 1 | 128 | 1 | 4 | 8 | 4 to 8 | 4 | 8 | 2 | 2 | 1 | 32 | Dose-dependent effect | O=C(O)c1ccc(N2C(=O)/C(=C/c3ccc([N+](=O)[O-])cc3[N+](=O)[O-])SC2=S)cc1 | > 80 | Non-Toxic | Non-Toxic | –
2 | 12 | – | 15 | 0.31 | 2 | > 512 | 0.5 | 4 | 8 | 4 to 8 | – | – | – | – | – | – | – | COc1ccc(/C=C2\SC(=S)N(c3ccc(C(=O)O)cc3)C2=O)cc1 | – | – | – | inhibition (Bacteria [21]): < 50%; Stability [22]: Stable; Stability [23]: Stable; Stability [24]: Stable
3 | 1.31 | 0.19 | 3 | 0.05 | 4 | 128 | 1 | 4 | 8 | – | 4 | 16 | 4 | 2 | 2 | 16 | Dose-dependent effect | O=C(O)c1ccc(N2C(=O)/C(=C/c3ccccc3[N+](=O)[O-])SC2=S)cc1 | 80 | Non-Toxic | Non-Toxic | inhibition (Bacteria [25]): > 95%; inhibition (Bacteria [26]): > 95%; inhibition (Bacteria [27]): > 95%; inhibition (Bacteria [28]): > 95%

— ChEMBL document CHEMBL4251739, “Rhodanine as a Potent Scaffold for the Development of Broad-Spectrum Metallo-β-lactamase Inhibitors” (ACS Med Chem Lett, 2018)
